Data: ChEMBL document CHEMBL4219150, “Fragment-Based Approach to Targeting Inosine-5'-monophosphate Dehydrogenase (IMPDH) from Mycobacterium tuberculosis” (J Med Chem, 2018)
≈ marks a conversion by molar mass, not a printed value.

These compounds were tested on Mycobacterium tuberculosis (assay: Antibacterial activity against Mycobacterium tuberculosis H37Rv assessed as inhibition of bacterial growth after 7 days by alamar blue fluorescence-based broth microdilution assay). Settings: 168 h.
Assay type: functional
Procedure, shortened: (§1)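 Mtb H37Rv grown to mid-exponential phase in Middlebrook 7H9 with OADC, 0.2% glycerol, 0.05% Tween-80. Compounds in DMSO (1%) tested at 8 concentrations; rifampin and isoniazid as positive controls. ~10^5 bacteria per well, 37°C for 7 d, then Alamar Blue for a further 24 h at 37°C. Fluorescence read at ex 544/em 590 nm. Data normalised to min/max inhibition controls; MIC90 taken from the dose-response curve.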
In the case of `C[C@H](Oc1ccc(-c2cn(C)cn2)cc1)C(=O)Nc1nc(-c2ccc(Br)cc2)c[nH]1`, the MIC90 is reported as at least 50 µM. With `CC(Oc1ccc(-c2cn(C)cn2)cc1)C(=O)Nc1nc(-c2ccc(N3CCOCC3)cc2)c[nH]1` (stereo not given) the MIC90 was at least 50 µM. In the case of `CC(Oc1ccc(-c2cn(C)cn2)cc1)C(=O)Nc1nc(-c2ccc(Br)cc2)co1` (stereo not given), the MIC90 is reported as at least 50 µM. In the case of `CC(Oc1ccc(-c2cn(C)cn2)cc1)C(=O)Nc1nc(-c2ccc(Br)cc2)c[nH]1` (stereo not given), the MIC90 is reported as at least 50 µM. Work on `CC(Oc1ccc(-c2cn(C)cn2)cc1)C(=O)Nc1ccc(I)cc1` (stereo not given) yielded an MIC90 of at least 50 µM. With `COc1ccc(-c2c[nH]c(NC(=O)C(C)Oc3ccc(-c4cn(C)cn4)cc3)n2)cc1` (stereo not given) the MIC90 was at least 50 µM. `CC(Oc1ccc(-c2cn(C)cn2)cc1)C(=O)Nc1nc(-c2ccccc2)c[nH]1` (stereo not given) showed an MIC90 of at least 50 µM. `CC(Oc1ccc(-c2cn(C)cn2)cc1)C(=O)Nc1nc(-c2ccc(I)cc2)c[nH]1` (stereo not given) showed an MIC90 of at least 50 µM. For `CC(Oc1ccc(-c2cn(C)cn2)cc1)C(=O)Nc1ccccc1` (stereo not given), the MIC90 was at least 50 µM.

Each compound was assayed against Inosine-5'-monophosphate dehydrogenase (Mycobacterium tuberculosis (strain ATCC 25618 / H37Rv)) (UniProt P9WKI7) (assay: Uncompetitive inhibition of Mycobacterium tuberculosis H37Rv IMPDH assessed as reduction in NADH production preincubated for 5 mins followed by substrate IMP addition at increasing concentration measured for 32 mins in presence of a constant concentration of NAD+ by Lineweaver-Burk plot analysis). Settings: not given.
Inosine-5'-monophosphate dehydrogenase (Mycobacterium tuberculosis (strain ATCC 25618 / H37Rv)), sequence (P9WKI7 whole entry): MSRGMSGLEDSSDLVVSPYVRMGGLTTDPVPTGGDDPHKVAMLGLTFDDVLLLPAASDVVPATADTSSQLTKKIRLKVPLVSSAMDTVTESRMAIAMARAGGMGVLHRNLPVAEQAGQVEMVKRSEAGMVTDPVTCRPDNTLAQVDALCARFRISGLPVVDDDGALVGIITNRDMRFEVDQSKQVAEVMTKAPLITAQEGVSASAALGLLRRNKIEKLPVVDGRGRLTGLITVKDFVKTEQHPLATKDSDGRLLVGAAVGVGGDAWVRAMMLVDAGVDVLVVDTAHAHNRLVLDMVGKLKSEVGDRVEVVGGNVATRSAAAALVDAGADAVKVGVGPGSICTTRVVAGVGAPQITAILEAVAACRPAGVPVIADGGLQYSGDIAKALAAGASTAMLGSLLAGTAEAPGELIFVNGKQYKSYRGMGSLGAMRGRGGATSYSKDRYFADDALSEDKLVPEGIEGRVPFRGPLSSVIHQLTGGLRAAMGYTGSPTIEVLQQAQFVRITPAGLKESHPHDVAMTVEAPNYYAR
`COc1ccc(OC(C)C(=O)Nc2ccc(I)cc2)cc1` (stereo not given) was tested, and the alphaKi was 0.603 µM.

The compounds below were run on Mycobacterium tuberculosis (assay: Antibacterial activity against Mycobacterium tuberculosis ATCC 27294 after 7 days by broth microdilution method). Settings: ATCC 27294, 168 h.
Assay type: functional
`COc1c(C)c2c(c(O)c1C/C=C(\C)Cn1cc(COC[C@H]3O[C@@H](n4cnc5c(N)ncnc54)[C@H](O)[C@@H]3O)nn1)C(=O)OC2` was tested, and the MIC was 100 µM (≈ 60.9 µg/mL). In the case of `C=C(C)c1cccc(C(C)(C)NC(=O)Nc2ccc(Cl)c(C(=O)N(C)C)c2)c1`, the MIC is reported as 5 µM (≈ 2 µg/mL).

The compounds below were run on Mycobacterium tuberculosis (assay: Antibacterial activity against Mycobacterium tuberculosis after 7 days by Alamar Blue assay). Settings: 168 h.
Assay type: functional
Procedure, shortened: as §1
For `COc1ccc(OC(C)C(=O)Nc2ccc(I)cc2)cc1` (stereo not given), the MIC was 12.5 µM (≈ 4.97 µg/mL).

These compounds were tested on Mycobacterium tuberculosis (assay: Antibacterial activity against Mycobacterium tuberculosis). Settings: not given.
Assay type: functional
Procedure, shortened: as §1
Work on `Cc1n[nH]c(C)c1S(=O)(=O)Nc1ccc2c[nH]nc2c1` yielded an MIC of 2 µM (≈ 0.583 µg/mL). Work on `O=C(C1CCCCC1)N1CCN(S(=O)(=O)c2ccc3cnccc3c2)CC1` yielded an MIC of 1.9 µM (≈ 0.736 µg/mL).
